# Results reported in ChEMBL document CHEMBL2177092, “Phosphoramidate ProTides of the anticancer agent FUDR successfully deliver the preformed bioactive monophosphate in cells and confer advantage over the parent nucleoside” (J Med Chem, 2011).
# Test system: L1210
# Experiment: Ratio of IC50 for Mycoplasma hyorhinis-infected mouse L1210 cells to IC50 for mouse L1210/0 cells after 48 hrs by cell counting
# Type: functional
# Conditions: not given
# Summary of the method: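 Murine L1210/0 cells were compared with L1210/TK cells, selected for resistance to 5-bromo-2'-dUrd, and with L1210.Hyor cells, chronically infected with Mycoplasma hyorhinis. Cells were grown in DMEM with 10% FBS, 10 mM Hepes and 1 mM pyruvate at 37 °C and 5% CO2, then seeded at 60 000 cells/well with compound. They were Coulter-counted after 48 h. […] Mean of 2–4 experiments.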
row,SMILES,Ratio IC50
1,CCCCOC(=O)[C@H](C)NP(=O)(OC[C@H]1O[C@@H](n2cc(F)c(=O)[nH]c2=O)C[C@@H]1O)Oc1cccc2ccccc12 (mixture of isomers),2.2
2,O=C(OCc1ccccc1)[C@@H]1CCCN1P(=O)(OC[C@H]1O[C@@H](n2cc(F)c(=O)[nH]c2=O)C[C@@H]1O)Oc1cccc2ccccc12 (mixture of isomers),2.5
3,O=C(OCc1ccccc1)[C@H](Cc1ccccc1)NP(=O)(OC[C@H]1O[C@@H](n2cc(F)c(=O)[nH]c2=O)C[C@@H]1O)Oc1ccccc1 (mixture of isomers),35
4,C[C@H](NP(=O)(OC[C@H]1O[C@@H](n2cc(F)c(=O)[nH]c2=O)C[C@@H]1O)Oc1cccc2ccccc12)C(=O)OC1CCC1 (mixture of isomers),2.2
5,CC[C@H](C)[C@H](NP(=O)(OC[C@H]1O[C@@H](n2cc(F)c(=O)[nH]c2=O)C[C@@H]1O)Oc1ccccc1)C(=O)OCc1ccccc1 (mixture of isomers),2.2
6,CC(C)[C@H](NP(=O)(OC[C@H]1O[C@@H](n2cc(F)c(=O)[nH]c2=O)C[C@@H]1O)Oc1cccc2ccccc12)C(=O)OC1CCCCC1 (mixture of isomers),1.08

# Test system: L1210
# Experiment: Cytostatic activity against Mycoplasma hyorhinis-infected mouse L1210 cells after 48 hrs by cell counting
# Type: functional, cell-based
# Conditions: L1210, 48 h
# Summary of the method: (§1)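 Suspension leukemia cells in DMEM with 10% FBS, 10 mM Hepes and 1 mM sodium pyruvate at 37 °C under 5% CO2. Seeded at 60 000 cells/well with graded compound levels. Grown 48 h (L1210) or 72 h (CEM), then counted by Coulter counter. Mean ± SD of two to four independent experiments.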
row,SMILES,IC50 [nM]
1,CCCCOC(=O)[C@H](C)NP(=O)(OC[C@H]1O[C@@H](n2cc(F)c(=O)[nH]c2=O)C[C@@H]1O)Oc1cccc2ccccc12 (mixture of isomers),21
2,O=C(OCc1ccccc1)[C@@H]1CCCN1P(=O)(OC[C@H]1O[C@@H](n2cc(F)c(=O)[nH]c2=O)C[C@@H]1O)Oc1cccc2ccccc12 (mixture of isomers),650
3,O=C(OCc1ccccc1)[C@H](Cc1ccccc1)NP(=O)(OC[C@H]1O[C@@H](n2cc(F)c(=O)[nH]c2=O)C[C@@H]1O)Oc1ccccc1 (mixture of isomers),560
4,C[C@H](NP(=O)(OC[C@H]1O[C@@H](n2cc(F)c(=O)[nH]c2=O)C[C@@H]1O)Oc1cccc2ccccc12)C(=O)OC1CCC1 (mixture of isomers),24
5,CC[C@H](C)[C@H](NP(=O)(OC[C@H]1O[C@@H](n2cc(F)c(=O)[nH]c2=O)C[C@@H]1O)Oc1ccccc1)C(=O)OCc1ccccc1 (mixture of isomers),2200
6,CC(C)[C@H](NP(=O)(OC[C@H]1O[C@@H](n2cc(F)c(=O)[nH]c2=O)C[C@@H]1O)Oc1cccc2ccccc12)C(=O)OC1CCCCC1 (mixture of isomers),1290

# Test system: HeLa
# Experiment: Cytostatic activity against human HeLa cells […] by cell counting
# Type: functional, cell-based
# Conditions: not given
row,SMILES,IC50 [nM]
1,CCCCOC(=O)[C@H](C)NP(=O)(OC[C@H]1O[C@@H](n2cc(F)c(=O)[nH]c2=O)C[C@@H]1O)Oc1cccc2ccccc12 (mixture of isomers),120
2,O=C(OCc1ccccc1)[C@@H]1CCCN1P(=O)(OC[C@H]1O[C@@H](n2cc(F)c(=O)[nH]c2=O)C[C@@H]1O)Oc1cccc2ccccc12 (mixture of isomers),1200
3,O=C(OCc1ccccc1)[C@H](Cc1ccccc1)NP(=O)(OC[C@H]1O[C@@H](n2cc(F)c(=O)[nH]c2=O)C[C@@H]1O)Oc1ccccc1 (mixture of isomers),14
4,C[C@H](NP(=O)(OC[C@H]1O[C@@H](n2cc(F)c(=O)[nH]c2=O)C[C@@H]1O)Oc1cccc2ccccc12)C(=O)OC1CCC1 (mixture of isomers),69
5,CC[C@H](C)[C@H](NP(=O)(OC[C@H]1O[C@@H](n2cc(F)c(=O)[nH]c2=O)C[C@@H]1O)Oc1ccccc1)C(=O)OCc1ccccc1 (mixture of isomers),710
6,CC(C)[C@H](NP(=O)(OC[C@H]1O[C@@H](n2cc(F)c(=O)[nH]c2=O)C[C@@H]1O)Oc1cccc2ccccc12)C(=O)OC1CCCCC1 (mixture of isomers),670

# Test system: HeLa
# Experiment: Cytostatic activity against thymidine-kinase deficient human HeLa cells […]
# Type: functional, cell-based
# Conditions: not given
row,SMILES,IC50 [nM]
1,CCCCOC(=O)[C@H](C)NP(=O)(OC[C@H]1O[C@@H](n2cc(F)c(=O)[nH]c2=O)C[C@@H]1O)Oc1cccc2ccccc12 (mixture of isomers),2700
2,O=C(OCc1ccccc1)[C@@H]1CCCN1P(=O)(OC[C@H]1O[C@@H](n2cc(F)c(=O)[nH]c2=O)C[C@@H]1O)Oc1cccc2ccccc12 (mixture of isomers),26000
3,O=C(OCc1ccccc1)[C@H](Cc1ccccc1)NP(=O)(OC[C@H]1O[C@@H](n2cc(F)c(=O)[nH]c2=O)C[C@@H]1O)Oc1ccccc1 (mixture of isomers),12000
4,C[C@H](NP(=O)(OC[C@H]1O[C@@H](n2cc(F)c(=O)[nH]c2=O)C[C@@H]1O)Oc1cccc2ccccc12)C(=O)OC1CCC1 (mixture of isomers),1500
5,CC[C@H](C)[C@H](NP(=O)(OC[C@H]1O[C@@H](n2cc(F)c(=O)[nH]c2=O)C[C@@H]1O)Oc1ccccc1)C(=O)OCc1ccccc1 (mixture of isomers),25000
6,CC(C)[C@H](NP(=O)(OC[C@H]1O[C@@H](n2cc(F)c(=O)[nH]c2=O)C[C@@H]1O)Oc1cccc2ccccc12)C(=O)OC1CCCCC1 (mixture of isomers),27000

# Test system: CCRF-CEM
# Experiment: Cytostatic activity against thymidine-kinase deficient human CEM cells after 72 hrs by cell counting
# Type: functional, cell-based
# Conditions: not given
# Summary of the method: as §1
row,SMILES,IC50 [nM]
1,CCCCOC(=O)[C@H](C)NP(=O)(OC[C@H]1O[C@@H](n2cc(F)c(=O)[nH]c2=O)C[C@@H]1O)Oc1cccc2ccccc12 (mixture of isomers),840
2,O=C(OCc1ccccc1)[C@@H]1CCCN1P(=O)(OC[C@H]1O[C@@H](n2cc(F)c(=O)[nH]c2=O)C[C@@H]1O)Oc1cccc2ccccc12 (mixture of isomers),32000
3,O=C(OCc1ccccc1)[C@H](Cc1ccccc1)NP(=O)(OC[C@H]1O[C@@H](n2cc(F)c(=O)[nH]c2=O)C[C@@H]1O)Oc1ccccc1 (mixture of isomers),11000
4,C[C@H](NP(=O)(OC[C@H]1O[C@@H](n2cc(F)c(=O)[nH]c2=O)C[C@@H]1O)Oc1cccc2ccccc12)C(=O)OC1CCC1 (mixture of isomers),1500
5,CC[C@H](C)[C@H](NP(=O)(OC[C@H]1O[C@@H](n2cc(F)c(=O)[nH]c2=O)C[C@@H]1O)Oc1ccccc1)C(=O)OCc1ccccc1 (mixture of isomers),30000
6,CC(C)[C@H](NP(=O)(OC[C@H]1O[C@@H](n2cc(F)c(=O)[nH]c2=O)C[C@@H]1O)Oc1cccc2ccccc12)C(=O)OC1CCCCC1 (mixture of isomers),46000

# Test system: CCRF-CEM
# Experiment: Cytostatic activity against human CEM/0 cells after 72 hrs by cell counting
# Type: functional, cell-based
# Conditions: not given
# Summary of the method: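 Suspension leukemia cells in DMEM with 10% FBS, 10 mM Hepes and 1 mM sodium pyruvate at 37 °C under 5% CO2. Seeded at 60 000 cells/well with graded compound levels. Grown 48 h (L1210) or 72 h (CEM), then counted by Coulter counter. […] Mean ± SD of two to four independent experiments.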
row,SMILES,IC50 [nM]
1,CCCCOC(=O)[C@H](C)NP(=O)(OC[C@H]1O[C@@H](n2cc(F)c(=O)[nH]c2=O)C[C@@H]1O)Oc1cccc2ccccc12 (mixture of isomers),64
2,O=C(OCc1ccccc1)[C@@H]1CCCN1P(=O)(OC[C@H]1O[C@@H](n2cc(F)c(=O)[nH]c2=O)C[C@@H]1O)Oc1cccc2ccccc12 (mixture of isomers),890
3,O=C(OCc1ccccc1)[C@H](Cc1ccccc1)NP(=O)(OC[C@H]1O[C@@H](n2cc(F)c(=O)[nH]c2=O)C[C@@H]1O)Oc1ccccc1 (mixture of isomers),250
4,C[C@H](NP(=O)(OC[C@H]1O[C@@H](n2cc(F)c(=O)[nH]c2=O)C[C@@H]1O)Oc1cccc2ccccc12)C(=O)OC1CCC1 (mixture of isomers),73
5,CC[C@H](C)[C@H](NP(=O)(OC[C@H]1O[C@@H](n2cc(F)c(=O)[nH]c2=O)C[C@@H]1O)Oc1ccccc1)C(=O)OCc1ccccc1 (mixture of isomers),1000
6,CC(C)[C@H](NP(=O)(OC[C@H]1O[C@@H](n2cc(F)c(=O)[nH]c2=O)C[C@@H]1O)Oc1cccc2ccccc12)C(=O)OC1CCCCC1 (mixture of isomers),800

# Test system: not listed separately
# Experiment: Cytostatic activity against mouse L1210/0 cells after 48 hrs by cell counting
# Type: functional, cell-based
# Conditions: L1210/0, 48 h
# Summary of the method: as §1
row,SMILES,IC50 [nM]
1,CCCCOC(=O)[C@H](C)NP(=O)(OC[C@H]1O[C@@H](n2cc(F)c(=O)[nH]c2=O)C[C@@H]1O)Oc1cccc2ccccc12 (mixture of isomers),9.5
2,O=C(OCc1ccccc1)[C@@H]1CCCN1P(=O)(OC[C@H]1O[C@@H](n2cc(F)c(=O)[nH]c2=O)C[C@@H]1O)Oc1cccc2ccccc12 (mixture of isomers),260
3,O=C(OCc1ccccc1)[C@H](Cc1ccccc1)NP(=O)(OC[C@H]1O[C@@H](n2cc(F)c(=O)[nH]c2=O)C[C@@H]1O)Oc1ccccc1 (mixture of isomers),16
4,C[C@H](NP(=O)(OC[C@H]1O[C@@H](n2cc(F)c(=O)[nH]c2=O)C[C@@H]1O)Oc1cccc2ccccc12)C(=O)OC1CCC1 (mixture of isomers),11
5,CC[C@H](C)[C@H](NP(=O)(OC[C@H]1O[C@@H](n2cc(F)c(=O)[nH]c2=O)C[C@@H]1O)Oc1ccccc1)C(=O)OCc1ccccc1 (mixture of isomers),980
6,CC(C)[C@H](NP(=O)(OC[C@H]1O[C@@H](n2cc(F)c(=O)[nH]c2=O)C[C@@H]1O)Oc1cccc2ccccc12)C(=O)OC1CCCCC1 (mixture of isomers),1200

# Test system: L1210
# Experiment: Cytostatic activity against thymidine-kinase deficient mouse L1210 cells after 48 hrs by cell counting
# Type: functional, cell-based
# Conditions: L1210, 48 h
# Summary of the method: as §1
row,SMILES,IC50 [nM]
1,CCCCOC(=O)[C@H](C)NP(=O)(OC[C@H]1O[C@@H](n2cc(F)c(=O)[nH]c2=O)C[C@@H]1O)Oc1cccc2ccccc12 (mixture of isomers),110
2,O=C(OCc1ccccc1)[C@@H]1CCCN1P(=O)(OC[C@H]1O[C@@H](n2cc(F)c(=O)[nH]c2=O)C[C@@H]1O)Oc1cccc2ccccc12 (mixture of isomers),25000
3,O=C(OCc1ccccc1)[C@H](Cc1ccccc1)NP(=O)(OC[C@H]1O[C@@H](n2cc(F)c(=O)[nH]c2=O)C[C@@H]1O)Oc1ccccc1 (mixture of isomers),39000
4,C[C@H](NP(=O)(OC[C@H]1O[C@@H](n2cc(F)c(=O)[nH]c2=O)C[C@@H]1O)Oc1cccc2ccccc12)C(=O)OC1CCC1 (mixture of isomers),88
5,CC[C@H](C)[C@H](NP(=O)(OC[C@H]1O[C@@H](n2cc(F)c(=O)[nH]c2=O)C[C@@H]1O)Oc1ccccc1)C(=O)OCc1ccccc1 (mixture of isomers),1100
6,CC(C)[C@H](NP(=O)(OC[C@H]1O[C@@H](n2cc(F)c(=O)[nH]c2=O)C[C@@H]1O)Oc1cccc2ccccc12)C(=O)OC1CCCCC1 (mixture of isomers),35000
